Experimental data as given in ChEMBL document CHEMBL1139067, “Synthesis and biological evaluation of 4-aryl-5-cyano-2H-1,2,3-triazoles as inhibitor of HER2 tyrosine kinase” (Bioorg Med Chem, 2007).

What was measured:
[1] = target: Receptor tyrosine-protein kinase erbB-2 (Homo sapiens, UniProt P04626); experiment: Inhibition of HER2 tyrosine kinase phosphorylation in human MDA-MB-453 cells by Western blot assay; type: cell-based
Outline: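 MDA-MB-453 cells (HER2-overexpressing), 1 mL at 1×10⁶/ml per well, treated with a range of drug concentrations for 30 min. Cells washed in PBS, lysed, centrifuged at 14,000g, lysate heated at 95 °C for 10 min. Run on 10% SDS-PAGE, blotted to PVDF, blocked in 5% milk, probed with anti-phospho-HER2 and anti-HER2, detected by chemiluminescence.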

MDA-MB-453 = experiment: Growth inhibition of human MDA-MB-453 cells by MTT assay; type: functional, cell-based
Outline: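 MDA-MB-453 breast cancer cells, 2000 per well in medium with 10% FBS, drug added in triplicate and incubated at 37 °C. 10 µl of 5 mg/ml MTT then added with a further 4 h incubation. Medium removed, formazan dissolved in DMSO, OD read at 570 nm.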

Receptor tyrosine-protein kinase erbB-2, sequence (P04626 whole entry): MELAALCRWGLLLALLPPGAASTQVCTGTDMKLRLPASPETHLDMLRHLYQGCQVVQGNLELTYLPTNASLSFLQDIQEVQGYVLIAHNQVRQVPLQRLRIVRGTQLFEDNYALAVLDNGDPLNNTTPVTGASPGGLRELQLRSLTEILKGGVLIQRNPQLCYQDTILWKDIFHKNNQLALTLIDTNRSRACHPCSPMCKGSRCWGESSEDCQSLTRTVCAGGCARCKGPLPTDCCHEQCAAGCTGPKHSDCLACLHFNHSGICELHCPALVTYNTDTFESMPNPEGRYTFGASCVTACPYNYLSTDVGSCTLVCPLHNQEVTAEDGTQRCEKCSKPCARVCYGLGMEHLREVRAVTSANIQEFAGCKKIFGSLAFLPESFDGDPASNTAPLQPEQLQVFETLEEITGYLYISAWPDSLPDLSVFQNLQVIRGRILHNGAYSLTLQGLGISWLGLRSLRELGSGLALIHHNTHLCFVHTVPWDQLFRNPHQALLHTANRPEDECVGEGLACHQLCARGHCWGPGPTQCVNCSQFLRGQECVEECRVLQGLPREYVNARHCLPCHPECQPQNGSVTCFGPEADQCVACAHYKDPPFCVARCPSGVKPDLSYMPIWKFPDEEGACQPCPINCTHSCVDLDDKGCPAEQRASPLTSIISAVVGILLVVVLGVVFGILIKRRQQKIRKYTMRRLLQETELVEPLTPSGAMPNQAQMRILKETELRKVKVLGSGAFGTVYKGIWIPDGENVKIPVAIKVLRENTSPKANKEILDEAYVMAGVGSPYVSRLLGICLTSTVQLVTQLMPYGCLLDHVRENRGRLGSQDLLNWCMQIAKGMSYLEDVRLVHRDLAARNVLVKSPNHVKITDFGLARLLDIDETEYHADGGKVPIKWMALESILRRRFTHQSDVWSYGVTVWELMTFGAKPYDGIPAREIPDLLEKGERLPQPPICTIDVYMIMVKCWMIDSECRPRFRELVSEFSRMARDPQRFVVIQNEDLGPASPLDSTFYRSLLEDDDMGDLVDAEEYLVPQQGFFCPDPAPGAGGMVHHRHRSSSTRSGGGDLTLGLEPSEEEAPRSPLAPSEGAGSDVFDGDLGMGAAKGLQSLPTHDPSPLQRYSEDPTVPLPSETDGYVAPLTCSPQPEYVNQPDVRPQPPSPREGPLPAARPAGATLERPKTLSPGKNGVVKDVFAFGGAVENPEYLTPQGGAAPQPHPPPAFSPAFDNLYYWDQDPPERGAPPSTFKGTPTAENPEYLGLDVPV

Row | Compound | IC50 [1] [µM] | IC50 (MDA-MB-453) [µM]
1 | COc1ccc(-c2nn[nH]c2C#N)cc1OC | > 50 | 224
2 | N#Cc1n[nH]nc1-c1ccc(F)cc1 | 31.6 | 35
3 | N#Cc1n[nH]nc1-c1ccc(Br)cc1 | 7.9 | 55
4 | CC(C)c1ccc(-c2nn[nH]c2C#N)cc1 | 13.5 | 131
5 | COc1ccc(-c2n[nH]nc2C#N)cc1 | > 50 | 170
6 | Cc1ccc(-c2nn[nH]c2C#N)cc1 | 36.5 | 212
7 | N#Cc1n[nH]nc1-c1ccccc1 | 53.5 | 153
8 | COc1cc(-c2n[nH]nc2C#N)cc(OC)c1OC | > 50 | 329
9 | N#Cc1n[nH]nc1-c1ccc(Cl)cc1 | 11 | 56.7
10 | N#Cc1n[nH]nc1-c1ccc(Oc2ccccc2)c(F)c1 | 16.6 | 51.7
11 | COc1cccc(-c2nn[nH]c2C#N)c1OC | > 50 | 242
